Laboratory results published in ChEMBL document CHEMBL4680248 (Eur J Med Chem, 2020).
pEC50, pIC50: −log10 of the molar value. Active and inactive are the calls of the source. The rule behind the calls is not given here.

Legend:
[1] = target: T1, GABA-A receptor; alpha-1/beta-3/gamma-2 (Homo sapiens, UniProt P14867+P18507+P28472); test: Inhibition of [3H]azietomidate labelling of GABAA alpha1beta3gamma2L (unknown origin) expressed in Xenopus laevis oocytes assessed as reduction in photoincorporation at M236 residues of alpha1 subunit measured after 30 mins in presence of GABA by liquid scintillation counting method; type: cell-based, Oocyte
T1 sequence (P14867 whole entry): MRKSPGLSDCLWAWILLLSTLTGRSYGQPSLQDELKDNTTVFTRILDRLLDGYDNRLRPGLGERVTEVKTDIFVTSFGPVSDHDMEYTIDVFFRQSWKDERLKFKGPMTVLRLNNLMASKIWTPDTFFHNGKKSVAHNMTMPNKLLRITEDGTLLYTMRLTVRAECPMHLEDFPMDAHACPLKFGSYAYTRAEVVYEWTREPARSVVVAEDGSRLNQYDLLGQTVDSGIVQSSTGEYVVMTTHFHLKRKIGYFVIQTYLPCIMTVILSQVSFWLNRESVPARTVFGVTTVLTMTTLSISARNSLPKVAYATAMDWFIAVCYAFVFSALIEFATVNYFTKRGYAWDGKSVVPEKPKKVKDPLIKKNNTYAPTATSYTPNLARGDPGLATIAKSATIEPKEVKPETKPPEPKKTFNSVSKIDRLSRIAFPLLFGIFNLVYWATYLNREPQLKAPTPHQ
T1 sequence (P18507 whole entry): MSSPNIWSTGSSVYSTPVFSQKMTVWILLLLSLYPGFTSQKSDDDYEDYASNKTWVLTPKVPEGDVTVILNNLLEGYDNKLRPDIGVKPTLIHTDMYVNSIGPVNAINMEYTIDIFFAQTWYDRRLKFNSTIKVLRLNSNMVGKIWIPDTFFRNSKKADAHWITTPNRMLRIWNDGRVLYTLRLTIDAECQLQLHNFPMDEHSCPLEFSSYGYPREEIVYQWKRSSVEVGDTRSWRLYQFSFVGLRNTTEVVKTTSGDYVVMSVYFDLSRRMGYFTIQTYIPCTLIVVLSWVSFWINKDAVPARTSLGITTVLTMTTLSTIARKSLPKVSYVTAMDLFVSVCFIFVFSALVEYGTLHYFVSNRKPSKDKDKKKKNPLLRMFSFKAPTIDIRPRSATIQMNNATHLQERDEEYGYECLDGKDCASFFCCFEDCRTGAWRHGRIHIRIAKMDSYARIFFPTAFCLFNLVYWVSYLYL
T1 sequence (P28472 whole entry): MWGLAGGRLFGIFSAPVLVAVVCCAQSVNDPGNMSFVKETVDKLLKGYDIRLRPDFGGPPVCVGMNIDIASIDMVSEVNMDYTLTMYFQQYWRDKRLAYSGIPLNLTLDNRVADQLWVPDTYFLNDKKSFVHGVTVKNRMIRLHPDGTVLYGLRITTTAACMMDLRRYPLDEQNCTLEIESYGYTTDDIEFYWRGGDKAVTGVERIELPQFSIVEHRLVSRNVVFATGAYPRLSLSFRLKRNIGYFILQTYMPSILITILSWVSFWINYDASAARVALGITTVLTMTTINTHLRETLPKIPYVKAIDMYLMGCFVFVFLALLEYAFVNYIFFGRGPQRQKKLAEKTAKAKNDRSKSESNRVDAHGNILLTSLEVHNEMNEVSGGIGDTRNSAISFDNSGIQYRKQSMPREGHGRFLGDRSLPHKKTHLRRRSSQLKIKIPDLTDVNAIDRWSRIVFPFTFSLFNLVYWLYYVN

Xenopus laevis = test: Anesthetic activity in Xenopus laevis tadpoles assessed as increase in loss of righting reflex incubated for 30 to 60 mins; type: functional, organism-based
[2] = target: T1, GABA-A receptor; alpha-1/beta-3/gamma-2; test: Inhibition of [3H]R-mTFD-MPAB labelling of GABAA alpha1beta3gamma2L (unknown origin) expressed in Xenopus laevis oocytes assessed as reduction in photoincorporation at M227 residues of beta3 subunit measured after 30 mins in presence of GABA by liquid scintillation counting method; type: cell-based
[3] = target: T1, GABA-A receptor; alpha-1/beta-3/gamma-2; test: Inhibition of [3H]pTFD-di-iPr-BnOH labelling of GABAA alpha1beta3gamma2L (unknown origin) expressed in Xenopus laevis oocytes assessed as reduction in photoincorporation at beta subunit measured after 30 mins in presence of GABA by liquid scintillation counting method; type: cell-based
[4] = target: T1, GABA-A receptor; alpha-1/beta-3/gamma-2; test: Positive allosteric modulation of GABAA alpha1beta3gamma2L in HEK cell plasma membrane assessed as increase in [3H]muscimol binding measured after 10 mins by liquid scintillation counting method; type: cell membranes
In short: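 HEK293 membranes (100 μg protein) from tetracycline-inducible cells expressing FLAG-tagged human receptors. Incubated 10 min with 2 nM [3H]muscimol (final) and modulator in 10 mM phosphate, 200 mM KCl, 1 mM EDTA, pH 7.4. Filtered on PEI-treated GF/B filters and washed twice with cold buffer. EC50 from fitting a logistic equation (Eqn 1) to pooled concentration-response points from independent experiments.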

[5] = target: T2, GABA-A receptor alpha-1/beta-3 (Homo sapiens, UniProt P14867+P28472); test: Positive allosteric modulation of GABAA alpha1beta3 in HEK cell plasma membrane assessed as increase in [3H]muscimol binding measured after 10 mins by liquid scintillation counting method; type: cell membranes
T2 sequence (P14867 whole entry): T1 sequence (P14867 whole entry)
T2 sequence (P28472 whole entry): T1 sequence (P28472 whole entry)
In short: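 Native membranes from tetracycline-inducible HEK293 cells expressing FLAG-tagged human receptors (100 μg protein), [3H]muscimol 2 nM final, plus modulator in 10 mM phosphate, 200 mM KCl, 1 mM EDTA, pH 7.4; 10 min incubation, filtration on PEI-treated GF/B filters, two cold washes. Concentration-response curves from independent experiments fitted to a Hill equation for EC50 and nH.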

[6] = target: T1, GABA-A receptor; alpha-1/beta-3/gamma-2; test: Positive allosteric modulation of GABAA alpha1beta3gamma2L (unknown origin) expressed in Xenopus laevis oocytes assessed as increase in GABA-induced current by two microelectrode voltage-clamp electrophysiology; type: cell-based, Oocyte
In short: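 Human subunit mRNA (0.5–1 ng, α:β:γ 1:1:5) injected into Xenopus oocytes, recorded about 24 h later. Two-electrode voltage clamp at −50 mV, room temperature, ND96 pH 7.6.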

[7] = Toxicity in Xenopus laevis tadpoles
Oocyte [8] = test: Positive allosteric modulation of GABAA alpha1beta3gamma2L M227W mutant (unknown origin) expressed in Xenopus laevis oocytes assessed as increase in GABA-induced current at 8 uM by two microelectrode voltage-clamp electrophysiology; type: cell-based; details: Homo sapiens, filed as positive allosteric modulator
Oocyte [9] = test: Positive allosteric modulation of GABAA alpha1beta3gamma2L S280W mutant (unknown origin) expressed in Xenopus laevis oocytes assessed as increase in GABA-induced current at 8 uM by two microelectrode voltage-clamp electrophysiology; type: cell-based; details: Homo sapiens
Oocyte [10] = test: Positive allosteric modulation of GABAA alpha1beta3gamma2L S270I mutant (unknown origin) expressed in Xenopus laevis oocytes assessed as increase in GABA-induced current at 8 uM by two microelectrode voltage-clamp electrophysiology; type: cell-based; details: Homo sapiens
Oocyte [11] = type: cell-based; details: Homo sapiens, filed as positive allosteric modulator, dose 8.0 µM
Oocyte [12] = test: Positive allosteric modulation of GABAA alpha1beta3gamma2L I242W mutant (unknown origin) expressed in Xenopus laevis oocytes assessed as increase in GABA-induced current at 8 uM by two microelectrode voltage-clamp electrophysiology; type: cell-based; details: Homo sapiens, filed as positive allosteric modulator

CC(C)c1cccc(C(C)C)c1O [PROPOFOL]
pIC50 [1]: 5.10 | pEC50 (Xenopus laevis): 6.20 | pIC50 [2]: 4.36 | pIC50 [3]: 4.49 | pEC50 [4]: 5.27

CC(C)c1cc(C2(C(F)(F)F)N=N2)cc(C(C)C)c1CO
pIC50 [1]: 3.34 | pEC50 (Xenopus laevis): 5.60 | pEC50 [5]: 5.54 | pIC50 [2]: 4.59 | pEC50 [6]: 5.00 | pIC50 [3]: 4.74 | LC50 [7]: 3.6 µM | pEC50 [4]: 5.13

C=CCC1(c2cccc(C3(C(F)(F)F)N=N3)c2)C(=O)NC(=O)N(C)C1=O (stereo not drawn)
Activity (Oocyte [8]): Active | Activity (Oocyte [9]): inactive | Activity (Oocyte [10]): inactive | Activity (Oocyte [11]): Active | Activity (Oocyte [12]): Active

CC(C)c1cccc(C(C)C)c1CO
pIC50 [1]: 4.04 | pEC50 (Xenopus laevis): 4.80 | pIC50 [2]: 3.61 | pEC50 [4]: 4.40

OCc1ccccc1 [BENZYL ALCOHOL]
pEC50 (Xenopus laevis): 2.70 | pEC50 [4]: < 1.30

OCc1ccc(C2(C(F)(F)F)N=N2)cc1
pIC50 [1]: 3.52 | pEC50 (Xenopus laevis): 4.55 | pIC50 [2]: 3.33 | pEC50 [4]: 3.15
